Source: PMC3361572 (Chemistry & biology, 2012)

Tests used:
hFAAH = biological target: T1, hFAAH (Homo sapiens, UniProt O00519); test: competitive ABPP, proteomes of transiently transfected HEK293T cells; assay type: biochemical; settings: for IC50: read-out: IC50 (95% CI), human FAAH, competitive ABPP, transfected HEK293T cell proteome
T1 sequence (O00519 1-579): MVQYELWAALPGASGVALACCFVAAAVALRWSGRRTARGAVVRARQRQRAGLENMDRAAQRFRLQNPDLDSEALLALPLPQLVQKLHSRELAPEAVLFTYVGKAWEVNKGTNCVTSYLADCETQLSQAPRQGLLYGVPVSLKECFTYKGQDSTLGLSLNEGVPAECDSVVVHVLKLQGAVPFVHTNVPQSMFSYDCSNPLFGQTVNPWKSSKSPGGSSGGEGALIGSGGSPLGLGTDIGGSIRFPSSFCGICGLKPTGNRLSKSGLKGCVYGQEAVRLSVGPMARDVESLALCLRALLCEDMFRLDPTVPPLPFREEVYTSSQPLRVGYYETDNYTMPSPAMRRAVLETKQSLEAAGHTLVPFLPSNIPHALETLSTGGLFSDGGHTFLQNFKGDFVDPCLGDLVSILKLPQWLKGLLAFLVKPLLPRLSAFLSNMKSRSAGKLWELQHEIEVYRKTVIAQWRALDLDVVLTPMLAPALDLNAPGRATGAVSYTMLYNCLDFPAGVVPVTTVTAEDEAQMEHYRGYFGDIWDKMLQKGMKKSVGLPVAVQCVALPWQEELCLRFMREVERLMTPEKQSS

[1] = test system: other rat brain serine hydrolases; test: competitive ABPP, rat brain proteome, other serine hydrolases; assay type: biochemical
Procedure, shortened: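 Rat brain proteome was preincubated with test compound, then labelled with the serine hydrolase-directed probe FP-rhodamine. Proteins were separated by SDS-PAGE and scanned by in-gel fluorescence. Inhibition of individual serine hydrolases was scored as reduced probe labelling.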

FAAH [2] = biological target: T2, FAAH (Rattus norvegicus, UniProt P97612); test: competitive ABPP, rat brain membrane proteome; assay type: biochemical; settings: read-out: IC50 (95% CI), rat FAAH; competitive ABPP, rat brain membrane proteome
T2 sequence (P97612 1-579): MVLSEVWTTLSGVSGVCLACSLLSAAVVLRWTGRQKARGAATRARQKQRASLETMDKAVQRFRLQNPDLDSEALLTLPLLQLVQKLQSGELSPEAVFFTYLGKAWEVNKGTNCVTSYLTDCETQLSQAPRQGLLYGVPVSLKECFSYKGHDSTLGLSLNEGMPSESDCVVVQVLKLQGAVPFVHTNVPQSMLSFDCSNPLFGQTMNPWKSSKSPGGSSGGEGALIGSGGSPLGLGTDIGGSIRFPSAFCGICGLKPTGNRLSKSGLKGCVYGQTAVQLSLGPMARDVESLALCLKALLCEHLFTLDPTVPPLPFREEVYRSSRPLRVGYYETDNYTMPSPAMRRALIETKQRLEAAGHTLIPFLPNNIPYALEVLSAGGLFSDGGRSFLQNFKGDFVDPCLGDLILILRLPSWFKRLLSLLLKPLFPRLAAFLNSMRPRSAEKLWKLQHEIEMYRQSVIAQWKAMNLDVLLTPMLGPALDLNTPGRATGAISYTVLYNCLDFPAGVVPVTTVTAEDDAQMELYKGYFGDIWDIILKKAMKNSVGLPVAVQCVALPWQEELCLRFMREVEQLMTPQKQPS
Procedure, shortened: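 Rat brain proteome pre-treated with test compound, then labelled with the serine hydrolase-directed fluorophosphonate-rhodamine (FP-Rh) activity-based probe. Proteins separated by SDS-PAGE and detected by in-gel fluorescence scanning. Inhibition scored as loss of FP-Rh labelling of the FAAH band. IC50 calculated from the gel-based ABPP data.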

hMAGL = biological target: T3, hMAGL (Homo sapiens, UniProt Q99685); test: competitive ABPP, proteomes of transiently transfected HEK293T cells; assay type: biochemical; settings: read-out: IC50 (95% CI), human MAGL, transfected HEK293T cell proteome
T3 sequence (Q99685 1-303): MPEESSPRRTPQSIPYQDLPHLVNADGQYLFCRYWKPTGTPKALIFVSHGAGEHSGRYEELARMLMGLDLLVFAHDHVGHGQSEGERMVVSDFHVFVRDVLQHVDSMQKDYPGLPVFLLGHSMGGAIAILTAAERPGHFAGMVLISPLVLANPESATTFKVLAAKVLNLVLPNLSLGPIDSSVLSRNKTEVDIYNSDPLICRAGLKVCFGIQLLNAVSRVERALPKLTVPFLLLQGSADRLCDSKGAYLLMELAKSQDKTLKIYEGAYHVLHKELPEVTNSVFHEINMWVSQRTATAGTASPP

FAAH [3] = biological target: T4, FAAH (Mus musculus, UniProt O08914); test: competitive ABPP, mouse brain membrane proteome; assay type: biochemical
T4 sequence (O08914 1-579): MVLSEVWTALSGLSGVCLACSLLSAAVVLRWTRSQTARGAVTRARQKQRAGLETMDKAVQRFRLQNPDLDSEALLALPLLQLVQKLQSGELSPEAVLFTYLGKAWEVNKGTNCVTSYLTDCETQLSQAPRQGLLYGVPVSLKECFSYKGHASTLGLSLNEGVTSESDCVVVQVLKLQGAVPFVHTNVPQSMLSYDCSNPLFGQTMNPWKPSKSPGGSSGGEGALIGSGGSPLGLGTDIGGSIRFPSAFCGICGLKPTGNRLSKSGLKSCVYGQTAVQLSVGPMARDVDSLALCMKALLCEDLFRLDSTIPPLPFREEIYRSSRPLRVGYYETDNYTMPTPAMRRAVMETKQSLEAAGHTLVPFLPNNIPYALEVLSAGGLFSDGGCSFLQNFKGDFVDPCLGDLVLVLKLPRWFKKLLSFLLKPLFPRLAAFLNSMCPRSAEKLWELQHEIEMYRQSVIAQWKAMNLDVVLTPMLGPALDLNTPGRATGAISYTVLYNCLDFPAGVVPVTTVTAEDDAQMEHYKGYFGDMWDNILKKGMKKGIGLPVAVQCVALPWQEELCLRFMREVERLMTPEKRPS
Procedure, shortened: (§1)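 Brain (mouse or rat) or mouse lung proteomes were preincubated with the test compound, then treated with the serine hydrolase probe FP-Rh. Samples were separated by SDS-PAGE and read by in-gel fluorescence scanning. Inhibition was taken as reduced FP-Rh labelling of MAGL, ABHD6, FAAH or CES bands, and IC50 values were calculated from quantified gel bands. Three independent experiments.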

MAGL [4] = biological target: T5, MAGL (Mus musculus, UniProt O35678); test: competitive ABPP, mouse brain membrane proteome; assay type: biochemical; settings: mouse brain proteome, competitive ABPP
T5 sequence (O35678 1-303): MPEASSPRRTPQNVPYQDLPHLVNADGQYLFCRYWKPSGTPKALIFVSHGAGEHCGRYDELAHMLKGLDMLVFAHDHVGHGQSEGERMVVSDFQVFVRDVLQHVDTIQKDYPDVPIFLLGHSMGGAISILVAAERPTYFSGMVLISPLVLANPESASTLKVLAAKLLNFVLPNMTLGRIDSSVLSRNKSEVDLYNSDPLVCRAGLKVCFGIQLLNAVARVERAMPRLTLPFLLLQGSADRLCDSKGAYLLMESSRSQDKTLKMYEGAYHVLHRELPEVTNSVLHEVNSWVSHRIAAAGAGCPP

MAGL [5] = biological target: T6, MAGL (Rattus norvegicus, UniProt Q8R431); test: competitive ABPP, rat brain membrane proteome; assay type: biochemical; settings: read-out: IC50 (95% CI), rat MAGL; competitive ABPP, rat brain membrane proteome
T6 sequence (Q8R431 1-303): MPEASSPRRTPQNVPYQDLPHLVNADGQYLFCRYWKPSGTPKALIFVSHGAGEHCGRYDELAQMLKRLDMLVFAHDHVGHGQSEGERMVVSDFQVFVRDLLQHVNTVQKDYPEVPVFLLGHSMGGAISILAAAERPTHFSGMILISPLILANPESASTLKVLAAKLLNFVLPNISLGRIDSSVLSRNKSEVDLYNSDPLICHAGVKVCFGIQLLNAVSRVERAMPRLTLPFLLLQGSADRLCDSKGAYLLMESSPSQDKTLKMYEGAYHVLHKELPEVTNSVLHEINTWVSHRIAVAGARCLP
Procedure, shortened: as §1

FAAH [6] = biological target: T4, FAAH; test: competitive ABPP of brain from inhibitor-treated mice; assay type: in vivo
[7] = test system: carboxylesterase (CES) enzymes; test: gel-based ABPP of liver, lung and spleen from inhibitor-treated mice; assay type: in vivo, mouse
[8] = previously noted by the authors, no reference given; cited from earlier work
[9] = test system: brain 2-AG, AA, AEA, PEA, OEA; test: brain lipid profile of inhibitor-treated mice; assay type: in vivo, mouse; settings: 40 mg kg^−1 p.o., six days
[10] = no reference given; cited from earlier work

SMILES	IC50 (hFAAH) [µM]	additional off-target reactivity with other rat brain serine hydrolases [1]	IC50 (FAAH [2]) [µM]	IC50 (hMAGL) [nM]	FAAH reactivity (FAAH [3]; competitive ABPP, up to 10 μM)	potency for MAGL relative to FAAH (MAGL [4]) [fold]	IC50 (MAGL [5]) [nM]	FAAH inhibition / cross-reactivity (gel-based ABPP) (FAAH [3]; mouse brain proteome, concentration range tested 0.001–50 μM)	cross-reactivity with hFAAH (competitive ABPP) (hFAAH; lysates of HEK293T cells transfected with hFAAH)	brain FAAH inhibition, chronic dosing (FAAH [6]; 40 mg kg^−1 p.o., six days)	inhibition of brain FAAH (FAAH [6]; highest dose tested 40 mg kg^−1 p.o., 4 h)	CES inhibition in peripheral tissues, chronic dosing ([7]; 40 mg kg^−1 p.o., six days)	reactivity with CESs in liver, lung and spleen ([7]; 1–40 mg kg^−1 p.o., 4 h)	solubility in dosing vehicle [8]	brain 2-AG and NAE levels, chronic dosing [9]	pKa [10]
O=C(OC(C(F)(F)F)C(F)(F)F)N1CCN(Cc2cccc(Oc3ccccc3)c2)CC1 [JW642]	20.6	did not detect any additional off-target reactivity	14	3.7	no observable FAAH reactivity up to 10 μM	> 1000	14									
CN(Cc1cccc(-c2ccncc2)c1)C(=O)OC(C(F)(F)F)C(F)(F)F [JW618]	> 50	did not detect any additional off-target reactivity	> 50				385	no detectable crossreactivity with FAAH								
O=C(Oc1ccc([N+](=O)[O-])cc1)N1CCC(C(O)(c2ccc3c(c2)OCO3)c2ccc3c(c2)OCO3)CC1 [JZL184, reference compound]	> 50		3.57				262		no detectable cross-reactivity with FAAH up to 50 μM	not only inhibited MAGL, but also FAAH	partially inhibit FAAH	several CES enzymes in peripheral tissues	significant reactivity with several CESs	limited solubility	increases in both 2-AG and NAEs	
OC(C(F)(F)F)C(F)(F)F [hexafluoroisopropanol]																~ 9.3
